Test results from ChEMBL document CHEMBL4706728, “Discovery of a Highly Selective and Potent TRPC3 Inhibitor with High Metabolic Stability and Low Toxicity” (ACS Med Chem Lett, 2021).
Active and inactive are the calls of the source. The rule behind the calls is not given here.

Key:
[1] = molecular target: T1, Short transient receptor potential channel 6 (Mus musculus) (UniProt Q61143); assay: Inhibition of mouse TRPC6 expressed in HEK293 cells assessed as inhibition of GSK170-induced current at 10 uM by whole cell patch-clamp method; type: cell-based
T1 sequence (whole entry): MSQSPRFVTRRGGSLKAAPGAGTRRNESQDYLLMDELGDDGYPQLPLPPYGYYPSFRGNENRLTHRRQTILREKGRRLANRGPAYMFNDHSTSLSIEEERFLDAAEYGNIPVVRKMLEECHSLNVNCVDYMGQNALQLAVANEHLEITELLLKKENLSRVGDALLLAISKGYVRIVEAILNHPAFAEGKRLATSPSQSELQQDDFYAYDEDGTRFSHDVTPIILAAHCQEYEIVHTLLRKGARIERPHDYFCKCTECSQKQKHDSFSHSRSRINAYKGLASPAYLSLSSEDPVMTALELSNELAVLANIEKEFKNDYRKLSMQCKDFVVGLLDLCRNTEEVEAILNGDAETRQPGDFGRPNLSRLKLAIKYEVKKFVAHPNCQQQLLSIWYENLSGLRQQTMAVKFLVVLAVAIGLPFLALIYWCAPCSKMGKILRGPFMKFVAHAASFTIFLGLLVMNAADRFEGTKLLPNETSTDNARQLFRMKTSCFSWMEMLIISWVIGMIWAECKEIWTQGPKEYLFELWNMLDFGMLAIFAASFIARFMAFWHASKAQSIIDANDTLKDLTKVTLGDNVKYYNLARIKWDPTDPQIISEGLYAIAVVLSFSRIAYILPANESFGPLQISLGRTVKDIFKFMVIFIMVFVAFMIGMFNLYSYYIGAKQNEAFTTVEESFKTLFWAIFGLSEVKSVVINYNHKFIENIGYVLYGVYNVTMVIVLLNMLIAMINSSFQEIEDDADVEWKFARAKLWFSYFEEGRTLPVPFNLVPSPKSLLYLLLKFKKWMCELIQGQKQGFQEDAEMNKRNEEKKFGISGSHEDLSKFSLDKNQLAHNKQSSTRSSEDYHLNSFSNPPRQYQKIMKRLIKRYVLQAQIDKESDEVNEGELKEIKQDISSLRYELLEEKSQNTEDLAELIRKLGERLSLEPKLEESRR
Outline: (§1)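 TRP channels overexpressed in HEK293 cells (hTRPA1, rTRPV1, rTRPV4, mouse TRPC6, hTRPC7, hTRPM8). Whole-cell patch clamp with Ca2+-free solutions to avoid desensitization. Channels fully activated with high concentrations of their agonists (AITC for TRPA1, capsaicin for TRPV1, GSK1016790A for TRPV4), then 10 μM test compound perfused with agonist. Result expressed as percentage of peak current blocked; mean ± SD.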

[2] = Binding affinity to human His8-MBP-TRPC3b I395V mutant expressed in baculovirus infected Sf9 cells incubated for 1 hr by LC-MS analysis
Outline: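 Purified hTRPC3 protein incubated with compound for 1 h. Free compound removed by repeated size-exclusion chromatography. Methanol added to denature the protein and extract bound compound, which is detected by LC-MS against a prepared control. MS data collected from 2.5 min onward to keep buffer salts out.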

[3] = molecular target: Transient receptor potential cation channel subfamily M member 8 (Homo sapiens) (UniProt Q7Z2W7); assay: Inhibition of human TRPM8 expressed in HEK293 cells assessed as inhibition of […]-induced current at 10 uM by whole cell patch-clamp method; type: cell-based; outline: as §1
Chain of Transient receptor potential cation channel subfamily M member 8 (Homo sapiens) (Q7Z2W7 whole entry, looked up): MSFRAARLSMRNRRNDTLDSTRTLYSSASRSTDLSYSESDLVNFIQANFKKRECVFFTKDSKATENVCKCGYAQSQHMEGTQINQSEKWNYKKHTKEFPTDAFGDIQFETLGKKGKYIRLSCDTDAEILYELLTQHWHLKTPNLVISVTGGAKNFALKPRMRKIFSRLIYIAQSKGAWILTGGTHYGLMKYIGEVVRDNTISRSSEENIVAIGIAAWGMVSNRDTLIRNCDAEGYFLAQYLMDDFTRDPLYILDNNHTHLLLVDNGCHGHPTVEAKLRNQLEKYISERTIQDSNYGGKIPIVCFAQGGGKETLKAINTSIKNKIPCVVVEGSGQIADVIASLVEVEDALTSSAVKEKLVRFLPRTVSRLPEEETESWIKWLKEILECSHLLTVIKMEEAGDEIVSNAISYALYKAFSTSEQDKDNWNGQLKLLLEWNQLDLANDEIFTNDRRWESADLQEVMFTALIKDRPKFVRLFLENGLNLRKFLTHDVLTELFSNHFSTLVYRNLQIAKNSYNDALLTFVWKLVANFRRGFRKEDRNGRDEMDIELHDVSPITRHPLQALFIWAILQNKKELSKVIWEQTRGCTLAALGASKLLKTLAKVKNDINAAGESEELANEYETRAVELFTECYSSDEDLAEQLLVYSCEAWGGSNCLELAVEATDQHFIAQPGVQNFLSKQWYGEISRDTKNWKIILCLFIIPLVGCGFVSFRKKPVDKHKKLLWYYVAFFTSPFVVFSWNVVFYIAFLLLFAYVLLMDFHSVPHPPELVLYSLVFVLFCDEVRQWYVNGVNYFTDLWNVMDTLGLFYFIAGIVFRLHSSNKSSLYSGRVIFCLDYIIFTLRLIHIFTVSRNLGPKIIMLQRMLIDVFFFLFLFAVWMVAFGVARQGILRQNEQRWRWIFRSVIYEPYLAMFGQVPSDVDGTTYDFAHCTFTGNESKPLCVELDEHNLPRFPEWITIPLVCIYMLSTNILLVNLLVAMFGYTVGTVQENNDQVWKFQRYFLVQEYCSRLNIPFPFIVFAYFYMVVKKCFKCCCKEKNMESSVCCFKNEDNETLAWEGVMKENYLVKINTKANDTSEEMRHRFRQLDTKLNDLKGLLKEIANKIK

[4] = molecular target: Transient receptor potential cation channel subfamily V member 1 (Rattus norvegicus) (UniProt O35433); assay: Inhibition of rat TRPV1 expressed in HEK293 cells assessed as inhibition of capsaicin-induced current at 10 uM by whole cell patch-clamp method; type: cell-based; outline: as §1
Chain of Transient receptor potential cation channel subfamily V member 1 (Rattus norvegicus) (O35433 whole entry): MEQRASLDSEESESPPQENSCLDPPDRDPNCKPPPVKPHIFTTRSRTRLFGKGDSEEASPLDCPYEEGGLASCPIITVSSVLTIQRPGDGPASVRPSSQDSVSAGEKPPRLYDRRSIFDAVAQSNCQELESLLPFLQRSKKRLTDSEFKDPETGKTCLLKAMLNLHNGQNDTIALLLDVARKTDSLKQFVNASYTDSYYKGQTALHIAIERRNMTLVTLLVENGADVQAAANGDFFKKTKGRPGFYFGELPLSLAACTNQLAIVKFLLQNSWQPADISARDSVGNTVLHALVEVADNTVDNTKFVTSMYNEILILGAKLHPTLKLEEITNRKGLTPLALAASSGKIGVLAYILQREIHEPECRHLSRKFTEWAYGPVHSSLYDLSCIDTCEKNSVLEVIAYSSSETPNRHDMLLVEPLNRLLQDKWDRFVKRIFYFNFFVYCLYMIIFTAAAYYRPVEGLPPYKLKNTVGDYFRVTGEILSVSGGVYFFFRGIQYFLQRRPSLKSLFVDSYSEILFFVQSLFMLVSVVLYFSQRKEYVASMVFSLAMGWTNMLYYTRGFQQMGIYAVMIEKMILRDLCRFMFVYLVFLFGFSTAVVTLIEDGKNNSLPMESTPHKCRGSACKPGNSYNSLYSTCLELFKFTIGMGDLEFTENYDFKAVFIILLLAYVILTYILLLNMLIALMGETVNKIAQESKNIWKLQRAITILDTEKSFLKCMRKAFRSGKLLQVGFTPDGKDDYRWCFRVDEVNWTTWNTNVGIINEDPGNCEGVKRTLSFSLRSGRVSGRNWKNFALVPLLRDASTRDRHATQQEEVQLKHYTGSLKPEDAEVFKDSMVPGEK

[5] = molecular target: Transient receptor potential cation channel subfamily A member 1 (Homo sapiens) (UniProt O75762); assay: Inhibition of human TRPA1 expressed in HEK293 cells assessed as inhibition of AITC-induced current at 10 uM by whole cell patch-clamp method; type: cell-based; outline: as §1
Chain of Transient receptor potential cation channel subfamily A member 1 (Homo sapiens) (O75762 whole entry): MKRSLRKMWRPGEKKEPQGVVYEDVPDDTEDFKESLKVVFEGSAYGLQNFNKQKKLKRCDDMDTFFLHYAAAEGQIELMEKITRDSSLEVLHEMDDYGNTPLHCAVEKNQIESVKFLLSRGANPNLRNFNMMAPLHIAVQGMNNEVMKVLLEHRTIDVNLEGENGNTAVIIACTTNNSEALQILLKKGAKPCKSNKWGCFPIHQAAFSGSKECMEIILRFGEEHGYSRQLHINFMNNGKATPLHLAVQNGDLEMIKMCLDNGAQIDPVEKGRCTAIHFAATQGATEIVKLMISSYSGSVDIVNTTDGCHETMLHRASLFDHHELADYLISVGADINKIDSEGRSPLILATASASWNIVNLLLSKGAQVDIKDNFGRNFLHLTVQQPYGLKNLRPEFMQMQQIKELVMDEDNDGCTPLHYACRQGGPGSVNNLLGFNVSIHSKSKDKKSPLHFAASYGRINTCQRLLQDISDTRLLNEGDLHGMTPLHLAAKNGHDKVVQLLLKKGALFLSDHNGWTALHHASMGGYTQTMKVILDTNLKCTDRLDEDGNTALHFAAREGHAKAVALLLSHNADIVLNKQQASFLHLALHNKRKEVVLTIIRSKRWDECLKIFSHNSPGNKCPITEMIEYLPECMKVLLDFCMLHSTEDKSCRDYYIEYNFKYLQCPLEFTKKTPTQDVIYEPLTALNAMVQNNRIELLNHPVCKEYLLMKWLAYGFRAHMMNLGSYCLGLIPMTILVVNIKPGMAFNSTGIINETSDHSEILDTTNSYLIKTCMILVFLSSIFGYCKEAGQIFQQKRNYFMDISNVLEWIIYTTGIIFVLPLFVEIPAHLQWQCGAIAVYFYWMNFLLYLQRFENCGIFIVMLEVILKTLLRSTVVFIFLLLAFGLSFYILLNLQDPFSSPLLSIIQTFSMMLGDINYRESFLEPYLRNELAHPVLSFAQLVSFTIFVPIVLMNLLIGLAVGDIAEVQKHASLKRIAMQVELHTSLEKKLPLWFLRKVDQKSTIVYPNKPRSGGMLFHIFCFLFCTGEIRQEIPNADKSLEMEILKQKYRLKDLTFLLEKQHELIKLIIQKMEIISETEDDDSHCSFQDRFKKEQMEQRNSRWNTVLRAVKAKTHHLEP

[6] = Toxicity in NSG/ICR mouse assessed as body weight loss at 200 mg/kg, ip administered once daily for 5 days; type: organism-based; settings: in vivo, 120 h, dose 200 mg/kg/day, time 5 day
Outline: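 Mice (n = 5 per group) dosed at 200 mg/kg by intraperitoneal injection once daily for 5 consecutive days. Survival monitored. Body weight expressed as mean percent change ± SD relative to weight at the start of treatment (day 0), with 15% weight loss as the reference line.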

[7] = Metabolic stability in mouse liver microsomes assessed as half life at […] measured up to 240 mins in presence of NADPH regeneration system by LC-MS analysis; type: ADME, Microsome
[8] = molecular target: T2, Short transient receptor potential channel 7 (Homo sapiens) (UniProt Q9HCX4); assay: Inhibition of human TRPC7 expressed in HEK293 cells assessed as inhibition of GSK170-induced current at 10 uM by whole cell patch-clamp method; type: cell-based; outline: as §1
T2 sequence (whole entry): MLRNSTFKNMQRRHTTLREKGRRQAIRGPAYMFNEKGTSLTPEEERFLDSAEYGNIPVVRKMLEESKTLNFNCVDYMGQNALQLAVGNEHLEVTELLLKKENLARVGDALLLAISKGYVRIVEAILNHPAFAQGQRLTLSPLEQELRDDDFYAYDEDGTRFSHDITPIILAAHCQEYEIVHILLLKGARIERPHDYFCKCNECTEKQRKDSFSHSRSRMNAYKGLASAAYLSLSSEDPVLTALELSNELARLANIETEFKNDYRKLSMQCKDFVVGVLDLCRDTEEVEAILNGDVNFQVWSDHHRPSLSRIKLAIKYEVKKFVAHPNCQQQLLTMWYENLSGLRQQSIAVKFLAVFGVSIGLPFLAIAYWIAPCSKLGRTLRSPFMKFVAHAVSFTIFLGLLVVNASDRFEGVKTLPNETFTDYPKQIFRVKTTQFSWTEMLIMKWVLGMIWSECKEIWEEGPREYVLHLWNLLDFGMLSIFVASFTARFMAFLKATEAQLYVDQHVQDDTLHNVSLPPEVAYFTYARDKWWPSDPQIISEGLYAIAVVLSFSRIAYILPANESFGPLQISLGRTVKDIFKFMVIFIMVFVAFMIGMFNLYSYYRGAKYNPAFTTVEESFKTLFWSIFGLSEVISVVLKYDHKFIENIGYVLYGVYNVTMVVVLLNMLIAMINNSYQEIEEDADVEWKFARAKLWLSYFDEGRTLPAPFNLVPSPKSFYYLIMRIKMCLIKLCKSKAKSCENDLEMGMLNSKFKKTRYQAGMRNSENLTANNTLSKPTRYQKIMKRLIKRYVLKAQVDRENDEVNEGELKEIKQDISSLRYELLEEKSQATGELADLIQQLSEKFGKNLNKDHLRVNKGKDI

With `CCNC(=O)c1cnn(-c2ccc(-n3ccc(Cl)c(Cl)c3=O)cc2)c1C(F)(F)F` the inhibition [1] was 39%, the Activity [2] was “Active” and the inhibition [3] was “inactive”. The inhibition [4] was “inactive”, the inhibition [5] was “inactive” and the Activity [6] was “Non-Toxic”. It also gave a half-life [7] greater than 4 h and an inhibition [8] of 26%.
